The term IC50 denotes the point on the concentration scale where inhibition reaches its midpoint. The term inhibition in vivo denotes the percentage by which the read-out fell short of the control.

The values below come from ChEMBL document CHEMBL3822360, “Synthesis of new thiazolo-celecoxib analogues as dual cyclooxygenase-2/15-lipoxygenase inhibitors: Determination of regio-specific different pyrazole cyclization by 2D NMR” (Eur J Med Chem, 2016).

Series [1] can be described thus: Inhibition of soybean 15-LOX using arachidonic acid as substrate by enzyme immunoassay. Also noted: species or system Glycine max. The essentials: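 Soybean 15-LOX inhibition was measured with an EIA kit following the manufacturer's instructions, in 0.1 M Tris-HCl buffer, pH 7.4. Compounds were dissolved in minimal DMSO and diluted to final concentrations of 0.001–10 μM, including 1, 5 and 10 μM. IC50 (μM) is the mean of two determinations.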

For series [2], the system named is Rattus norvegicus. As to the kind of experiment: Anti-inflammatory activity in Wistar albino rat assessed as inhibition of carrageenan-induced paw edema at 50 mg/kg, po measured after 4 hrs relative to control. It is filed as functional. The method, boiled down: (§1)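 Adult male Wistar albino rats (100–150 g) were housed under a 12 h light cycle at 27 ± 2 °C with food and water. Paw edema was induced with carrageenan after oral dosing. […] Values are mean ± SEM, n = 5.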
A general note: Carrageenan injected into the paw causes an acute inflammation.

The target in series [3] is T1, Prostaglandin G/H synthase 1 (Ovis aries, UniProt P05979).
T1 sequence (P05979 whole entry): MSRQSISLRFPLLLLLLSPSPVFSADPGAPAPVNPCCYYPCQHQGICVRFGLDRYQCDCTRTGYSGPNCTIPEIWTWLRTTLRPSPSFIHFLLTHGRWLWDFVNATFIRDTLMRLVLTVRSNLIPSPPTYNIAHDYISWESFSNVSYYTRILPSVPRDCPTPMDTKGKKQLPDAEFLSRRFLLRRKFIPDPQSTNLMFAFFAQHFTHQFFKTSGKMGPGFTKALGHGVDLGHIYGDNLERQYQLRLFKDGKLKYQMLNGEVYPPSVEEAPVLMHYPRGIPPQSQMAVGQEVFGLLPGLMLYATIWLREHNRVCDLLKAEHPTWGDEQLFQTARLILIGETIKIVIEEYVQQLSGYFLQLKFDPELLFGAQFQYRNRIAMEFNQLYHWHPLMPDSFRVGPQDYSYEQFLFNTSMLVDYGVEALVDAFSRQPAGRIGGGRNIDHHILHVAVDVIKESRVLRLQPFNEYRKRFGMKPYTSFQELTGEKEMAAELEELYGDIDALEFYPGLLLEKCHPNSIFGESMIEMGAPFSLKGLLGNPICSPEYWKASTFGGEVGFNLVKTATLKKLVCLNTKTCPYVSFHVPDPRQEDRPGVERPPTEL
As to the kind of experiment: Inhibition of ovine COX-1 assessed as reduction in PGF2-alpha formation using arachidonic acid as substrate by enzyme immunoassay.

Series [4] concerns Rattus norvegicus. As to the kind of experiment: Anti-inflammatory activity in Wistar albino rat assessed as inhibition of carrageenan-induced paw edema at 50 mg/kg, po measured after 2 hrs relative to control. It is filed as functional. The method, boiled down: as §1
The subject of series [5] is Rattus norvegicus. Put plainly: Ulcerogenicity in Wistar albino rat assessed as damage in gastric mucosa at 50 mg/kg, po qd for 3 days measured 1 hr post last dose. It is filed as toxicity, organism-based. The settings on record: in vivo. The essentials: (§2)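 Rats were fasted 18 h, then dosed orally once daily for 3 consecutive days. Compounds were given in DMSO; controls received 10% aqueous DMSO (v/v). Ulcer index is the sum of % ulcer incidence/10, mean number of ulcers per stomach and mean ulcer severity. Values are mean ± SEM.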

In series [6] the test system is Rattus norvegicus. As to the kind of experiment: Anti-inflammatory activity in Wistar albino rat assessed as inhibition of carrageenan-induced paw edema 15 mg/kg, po measured after 4 hrs relative to control. It is filed as functional. The essentials:
as §1

For series [7], the system named is Rattus norvegicus. As to the kind of experiment: Ulcerogenicity in Wistar albino rat assessed as damage in gastric mucosa at 30.9 umol/kg, po qd for 3 days measured 1 hr post last dose. It is filed as toxicity, organism-based. The settings on record: in vivo. The essentials: as §2
Series [8] concerns Rattus norvegicus. As to the kind of experiment: Anti-inflammatory activity against Wistar albino rat model of carrageenan-induced paw edema assessed as reduction in paw thickness at 15 mg/kg, po measured after 2 hrs relative to control. It is filed as functional. The method, boiled down:
as §1

On to `COc1ccc(/C=C/C(=O)c2sc(-c3ccccc3)nc2C)cc1`, for which the IC50 in series [1] amounted to 7.4 µM; in series [3], 8.6 µM. Besides, the inhibition in vivo at 50 mg/kg is 46.9% in series [2] and 43.8% in series [4]. The UI in series [5] came out at 4.08.

As for `COc1ccc([C@@H]2CC(c3sc(-c4ccccc4)nc3C)=NN2c2ccc(S(C)(=O)=O)cc2)cc1`, the IC50 in series [1] came to 4.71 µM; in series [3] it was 5.8 µM. The inhibition in vivo at 50 mg/kg in series [2] came out at 28.1%; in series [4], 27.5%. In series [5], the UI was 3.83.

As for `Cc1nc(-c2ccccc2)sc1-c1cc(C(F)(F)F)nn1-c1ccc(S(N)(=O)=O)cc1`, the IC50 came to 5.41 µM in series [1] and 6.3 µM in series [3]. The inhibition in vivo at 50 mg/kg came to 57.8% in series [2] and 53.2% in series [4]. The UI in series [5] is listed as 2.67.

In the case of `COc1ccc([C@@H]2CC(c3sc(-c4ccccc4)nc3C)=NN2c2ccc(S(N)(=O)=O)cc2)cc1`, the IC50 in series [1] was determined as 5.9 µM; in series [3], 6.8 µM. Also, the inhibition in vivo at 50 mg/kg in series [2] stood at 42.2%; in series [4], 37.1%. Also, the UI in series [5] was found to be 3.79.

`C/C(=N\Nc1ccc(S(N)(=O)=O)cc1)c1sc(-c2ccccc2)nc1C`: the IC50 in series [1] is 8.6 µM; in series [3], 9.8 µM. Moreover, the inhibition in vivo at 50 mg/kg in series [2] was 37.1%; in series [4], 33.9%. Also, in series [5], the UI is recorded as 2.65.

`Cc1nc(-c2ccccc2)sc1-c1ccnn1-c1ccc(S(N)(=O)=O)cc1`: the IC50 in series [1] was found to be 8.68 µM; in series [3] it was 9.8 µM. For the same compound, the values for the inhibition in vivo at 50 mg/kg in series [2] and in series [4] were 54.7% and 54.8%, respectively. For the same compound, in series [5], the UI amounted to 2.48.

In series [1], `Cc1ccc(Cl)c(Nc2ccccc2C(=O)O)c1Cl` [MECLOFENAMATE SODIUM] gave an IC50 of 5.64 µM.

Consider `C/C(=N\Nc1ccc(S(C)(=O)=O)cc1)c1sc(-c2ccccc2)nc1C`, for which the values for the IC50 in series [1] and in series [3] were 6.35 µM and 5.4 µM, respectively. The inhibition in vivo at 50 mg/kg amounted to 28.1% in series [2] and 27.4% in series [4]. In series [5], the UI is on record as 3.87.

Regarding `Cc1nc(-c2ccccc2)sc1-c1ccnn1-c1ccc(S(C)(=O)=O)cc1`, the IC50 in series [1] came to 7.49 µM; in series [3], 10.3 µM. Besides, the inhibition in vivo at 50 mg/kg in series [2] came to 48.4%; in series [4], 46.8%. The UI in series [5] was 4.35.

Take `Cc1nc(-c2ccccc2)sc1-c1cc(C(F)(F)F)nn1-c1ccc(S(C)(=O)=O)cc1`: the 50% inhibitory concentration (IC50) in series [1] came to 3.98 µM; in series [3], 4.8 µM. Besides, the inhibition in vivo at 50 mg/kg turned out to be 51.6% in series [2] and 53.2% in series [4]. The UI in series [5] was found to be 2.78.

Consider `Cc1ccc(-c2cc(C(F)(F)F)nn2-c2ccc(S(N)(=O)=O)cc2)cc1` [CELECOXIB], for which the “inhibition (INH)” value in series [6] amounted to 65.63%. Also, in series [7], the UI amounted to 2.9. Further, the inhibition in vivo at 15 mg/kg in series [8] came out at 59.7%.

As to `Cc1nc(-c2ccccc2)sc1-c1ccnn1-c1ccc(S(=O)(=O)/N=C/N(C)C)cc1`, the IC50 in series [1] is 7.68 µM; in series [3], 8.7 µM. The figures for the inhibition in vivo at 50 mg/kg in series [2] and in series [4] were 51.6% and 53.2%, respectively. Besides, in series [5], the UI is 2.93.
